In PubChem BioAssay:
Records with an inconclusive call do not appear. Calls of active or inactive are those of the source.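 Rule for the calls, unless noted: active = cell viability at or below a set limit in both duplicate runs, the limit being the all-compound median minus 4 SD (cut at about 23% in these data, passing the limit was not always enough); inconclusive = no clear call, values can overlap the other calls; inactive = the rest.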

Legend:
[1] = S. cerevisiae growth inhibition in permissive medium (OD615), pilot counter-assay for S. cerevisiae lifespan shortening project, permissive growth control (AID 705;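 active = growth inhibition above 25% in both replicates, a cutoff set 3 SD above the mean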); details: OD615, 24 h, at 10 µM, hits give high values
In short: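 System – S. cerevisiae with engineered DeaD lifespan system · Buffer or medium – SC raffinose/galactose permissive medium · Schedule – cells pre-grown 4 h, then 24 h compound exposure, 30 °C humidified · Technique – culture turbidity as optical density at 615 nm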

[2] = S. cerevisiae growth inhibition in restrictive medium, OD615, pilot screen, restrictive growth control, yeast lifespan reduction project (AID 706;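 active = growth inhibition above a set limit, 3 SD over mean compound inhibition, in both replicates, cut at about 43% in these data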;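 note: modified DeaD lifespan yeast strain shifted to restrictive glucose medium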); details: OD615, 48 h, at 10 µM, hits give high values
In short: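 Material: engineered S. cerevisiae DeaD strain / Medium: glucose-based CSMM-D restrictive medium / Compound: single dose of 10 µM compound final, 0.25% DMSO / Timing: 4 h pre-incubation, 48 h exposure at 30 °C / Technique: OD615 absorbance reading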

[3] = doxorubicin toxicity protection in MRP-1 cells – H69AR cells, CellTiter-Glo, duplicate, MRP-1 activator project, pilot screen (AID 807;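 active = viability increase at or above a cutoff of the median across tested compounds plus 3 SD, cut at about 8.5% in these data, passing the limit was not always enough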;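 note: compound pretreatment 18-22 h then 72 h combined with doxorubicin; 0% = doxorubicin alone and 100% = vehicle without doxorubicin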); details: H69AR viability with doxorubicin, CellTiter-Glo luminescence; at 10 µM; hits give high values
[4] = viability of HCT116 without oncogenic beta-catenin – human colon tumor cells, pilot screen (AID 823); details: HCT116 beta-catenin knockout viability, CellTiter-Glo, 60 h; at 10 µM; hits give low values;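 note: 0% = wells killed by 20 µM Hyamine and 100% = untreated DMSO cell wells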
[5] = viability of PTEN-null HCT116 cells – cell-based, HCT116 clonal line, CellTiter-Glo, pilot screen (AID 824;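 active = viability at or below 27.92% in each of two runs, the all-compound median minus 4 SD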;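 note: 0% = 20 µM Hyamine control and 100% = vehicle cell control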); details: HCT116 PTEN-deleted viability, 60 h, at 10 µM, hits give low values
[6] = RAM pathway blockade in budding yeast – dse1pr::URA3 reporter, 5-FOA selection, pilot screen (AID 869;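 active = inhibition over a set limit, the all-compound mean plus 3 SD, in both replicate runs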;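 note: 0% = DMSO wells with no growth and 100% = 10 µM 1-NA-PP1 with full growth; RAM network block rescues cells from 5-FOA so hits raise OD615 growth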); details: S. cerevisiae dse1pr::URA3 5-FOA growth, OD615, 2 d; at 10 µM; hits give high values; strain carries analog-sensitive mutant Cbk1 kinase
[7] = RAM signaling pathway blockade in yeast – S. cerevisiae, Pdr1DBD-CYC8 efflux-inhibited sensitized strain, primary screen (AID 1298;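 active = RAM network inhibition above 8.4% in each of two replicates, 3 SD over the compound average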;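 note: 0% = DMSO untreated cells without growth and 100% = 10 µM 1-NA-PP1 full growth; higher means more yeast growth rescued from 5-FOA killing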); details: S. cerevisiae cbk1-as DSE1-URA3 strain, 5-FOA growth OD615, 2 d; at 50 µM; hits give high values

O=C1CCCN1CC(CN1CCOCC1)Sc1nnnn1-c1ccccc1 (stereo not given)
inactive: growth inhibition [1] -0.73% | growth inhibition [2] 7.22% | viability increase [3] -3.37% | viability [4] 100% | viability [5] 105% | inhibition [6] 1.56% | RAM network inhibition [7] 5.8%

CCOC(=O)C(C(=O)OCC)=C1OC(=O)c2ccccc21
inactive: growth inhibition [1] -11.1% | growth inhibition [2] -7.16% | viability increase [3] 0.39% | viability [4] 98.6% | viability [5] 96.4% | inhibition [6] 2.19% | RAM network inhibition [7] 2.35%

CCC/C(O)=C1\C(=O)CC(C)(C)CC1=NCCO
inactive: growth inhibition [1] 1.41% | growth inhibition [2] 11.1% | viability increase [3] -0.35% | viability [4] 91.9% | viability [5] 98.6% | inhibition [6] 2.65% | RAM network inhibition [7] 3.31%

Cc1ccc(-c2nc(CS(=O)CC(=O)NCc3ccccc3)c(C)o2)cc1 (stereo not given)
inactive: growth inhibition [1] 2.69% | growth inhibition [2] -1.83% | viability increase [3] -2.84% | viability [4] 98.2% | viability [5] 89.5% | inhibition [6] 0.175% | RAM network inhibition [7] 6.78%

CCCNC(=O)Nc1cc(OCC)c(N2CCOCC2)cc1OCC
inactive: growth inhibition [1] -0.41% | growth inhibition [2] 6.55% | viability increase [3] -1.37% | viability [4] 99.6% | viability [5] 105% | inhibition [6] 1.57% | RAM network inhibition [7] 0.87%

CCOC(=O)CSC1=C(C#N)C(c2ccc(Cl)cc2)CC(=O)N1 (stereo not given)
inactive: growth inhibition [1] -15.6% | growth inhibition [2] -15.6% | viability increase [3] 0.52% | viability [4] 87.8% | viability [5] 82.5% | inhibition [6] 0.69% | RAM network inhibition [7] 0.53%

O=C(CCn1c(=O)oc2ccccc21)Nc1ccc2c(c1)OCCO2
inactive: growth inhibition [1] -3.18% | growth inhibition [2] -9.54% | viability increase [3] -3.68% | viability [4] 103% | viability [5] 96% | inhibition [6] 1.88% | RAM network inhibition [7] 3.61%

Cc1ccc2cc(CCNC(=O)CC(C)C)c(=O)[nH]c2c1
inactive: growth inhibition [1] -7.75% | growth inhibition [2] -0.53% | viability increase [3] 0.14% | viability [4] 105% | viability [5] 103% | inhibition [6] 1.69% | RAM network inhibition [7] 3.87%

O=C(CSC1=NS(=O)(=O)c2ccccc21)Nc1ccccc1
inactive: viability increase [3] -2.73% | viability [4] 94.3% | viability [5] 104% | inhibition [6] -0.07% | RAM network inhibition [7] -0.47%
active: growth inhibition [1] 56.7% | growth inhibition [2] 96.9%

CC1=C(C(=O)N(C)C)C(c2cccc(Cl)c2)NC(=O)N1 (stereo not given)
inactive: growth inhibition [1] -2.44% | growth inhibition [2] -14.6% | viability increase [3] 0.18% | viability [4] 99.1% | viability [5] 94.9% | inhibition [6] 2.12% | RAM network inhibition [7] 2.17%

OCCCc1nc2n(n1)C(c1cccs1)C=C(c1ccccc1)N2 (stereo not given)
inactive: growth inhibition [1] -17.7% | growth inhibition [2] -5.79% | viability increase [3] -4.73% | viability [4] 83.6% | viability [5] 84.7% | inhibition [6] 3.25% | RAM network inhibition [7] 3.92%

CCOc1cccc(C2c3c(oc4cc(C)c(C)cc4c3=O)C(=O)N2CCCN(C)C)c1 (stereo not given)
inactive: growth inhibition [1] 1.31% | growth inhibition [2] -0.895% | viability increase [3] -3.58% | viability [4] 92.9% | viability [5] 85.9% | inhibition [6] 1.8% | RAM network inhibition [7] 2.55%

CCOc1ccccc1NC(=O)CSc1nnc(-c2ccco2)n1Cc1ccco1
inactive: growth inhibition [1] 3.23% | growth inhibition [2] 2.22% | viability increase [3] -2.48% | viability [4] 95.7% | viability [5] 88.2% | inhibition [6] -0.165% | RAM network inhibition [7] 3.85%

CCOC(=O)C1CCN(C(=O)COc2cc(C)c(Br)c(C)c2)CC1
inactive: growth inhibition [1] -2.41% | growth inhibition [2] -16.5% | viability increase [3] -3.43% | viability [4] 94.4% | viability [5] 85.3% | inhibition [6] 1.47% | RAM network inhibition [7] 1.59%

Cc1ccc(Cl)cc1NC(=O)COC(=O)C1CCCC1
inactive: growth inhibition [1] -22% | growth inhibition [2] -14.1% | viability increase [3] -0.05% | viability [4] 99.1% | viability [5] 94.4% | inhibition [6] 1.32% | RAM network inhibition [7] 1.69%

C#CC(C)(C)NC(=O)CSc1nc2c(c(=O)n(C)c(=O)n2C)n1CCCC
inactive: growth inhibition [1] -15.3% | growth inhibition [2] -13.7% | viability increase [3] 1.86% | viability [4] 102% | viability [5] 89.4% | inhibition [6] 2.11% | RAM network inhibition [7] 1.45%

Fc1ccccc1COc1ccc(/C=N/n2cnnc2)cc1
inactive: growth inhibition [1] 3.41% | growth inhibition [2] 23.7% | viability increase [3] -1.78% | viability [4] 102% | viability [5] 95.4% | inhibition [6] 2.11% | RAM network inhibition [7] 2.09%

Cc1csc(NC(=O)C(CC(C)C)NS(=O)(=O)c2ccc3c(c2)oc(=O)n3C)n1 (stereo not given)
inactive: growth inhibition [1] 2.94% | growth inhibition [2] -3.39% | viability increase [3] -0.77% | viability [4] 103% | viability [5] 106% | inhibition [6] 1.33% | RAM network inhibition [7] 2.74%

COC(=O)C1=CN(CCCN2CCCC2=O)C=C(C(=O)OC)C1c1ccccc1C(F)(F)F
inactive: growth inhibition [1] -10% | growth inhibition [2] 1.3% | viability increase [3] -6.27% | viability [4] 39.6% | viability [5] 35.7% | inhibition [6] 0.125% | RAM network inhibition [7] 1.94%

COC(=O)C(C)n1cnc2c(nnn2-c2cccc(Cl)c2)c1=O (stereo not given)
inactive: growth inhibition [1] -6.67% | growth inhibition [2] 1.2% | viability increase [3] 2.08% | viability [4] 110% | viability [5] 99% | inhibition [6] 0.05% | RAM network inhibition [7] 6.76%

O=C(CSc1ncnc2c1oc1ccccc12)NC1CCCCC1
inactive: growth inhibition [1] -5.42% | growth inhibition [2] 3.17% | viability increase [3] -0.15% | viability [4] 95% | viability [5] 85.3% | inhibition [6] 1.92% | RAM network inhibition [7] 4.21%

Cc1c(C(=O)NCc2ccc3c(c2)OCO3)oc2ccc(S(=O)(=O)N3CCC(C)CC3)cc12
inactive: growth inhibition [1] -11.5% | growth inhibition [2] -16.7% | viability increase [3] 0.73% | viability [4] 74.7% | viability [5] 73% | inhibition [6] 2.39% | RAM network inhibition [7] 11.2%

O=C(Nc1ccc(S(=O)(=O)N2CCCCCC2)cc1)c1ccc(Br)o1
inactive: growth inhibition [1] -4.67% | growth inhibition [2] 0.21% | viability increase [3] -3.03% | viability [4] 69.6% | viability [5] 59.7% | inhibition [6] 2.62% | RAM network inhibition [7] 5.05%

CCOC(=O)CSc1nnc(CSc2nc3sc4c(c3c(=O)[nH]2)CCC4)n1C
inactive: growth inhibition [1] -5.48% | growth inhibition [2] 4.33% | viability increase [3] -2% | viability [4] 98.4% | viability [5] 107% | inhibition [6] 0.35% | RAM network inhibition [7] 6.56%

COc1ccc(C(=O)N2CCN(c3ccc(C)c(C)c3)CC2)cc1OC
inactive: growth inhibition [1] -6.27% | growth inhibition [2] -4.04% | viability increase [3] -0.89% | viability [4] 99.5% | viability [5] 92% | inhibition [6] 0.21% | RAM network inhibition [7] 2.55%

CCN(CC)c1ccc(NC(=O)CN2C(=O)CSc3ncccc32)c(C)c1
inactive: growth inhibition [1] 1.52% | growth inhibition [2] -5.94% | viability increase [3] 0.51% | viability [4] 45.2% | viability [5] 66% | inhibition [6] 1.34% | RAM network inhibition [7] 6.12%

CS/C(=N\S(=O)(=O)c1ccc(N)cc1)NS(=O)(=O)c1cccs1
inactive: growth inhibition [1] -0.825% | growth inhibition [2] -11.5% | viability increase [3] -0.88% | viability [4] 103% | viability [5] 102% | inhibition [6] 0.23% | RAM network inhibition [7] 3.11%

Cc1ccc(C(c2sc3nc(C)nn3c2O)N2CCN(CCO)CC2)cc1 (stereo not given)
inactive: growth inhibition [1] -1.01% | growth inhibition [2] 7% | viability increase [3] -0.92% | viability [4] 97.8% | viability [5] 97.5% | inhibition [6] 1.54% | RAM network inhibition [7] 4.52%

COc1cc(OC)cc(OCC(O)Cn2cnc3cc(C)c(C)cc32)c1 (stereo not given)
inactive: growth inhibition [1] -4.53% | growth inhibition [2] -8.79% | viability increase [3] -5.24% | viability [4] 80.2% | viability [5] 80.3% | inhibition [6] 1.33% | RAM network inhibition [7] -0.82%

Cc1ccc(F)c(NC(=O)C2CCCCC2C(=O)O)c1 (stereo not given)
inactive: growth inhibition [1] 1.12% | growth inhibition [2] -20.6% | viability increase [3] -2.22% | viability [4] 90.7% | viability [5] 94% | inhibition [6] 0.145% | RAM network inhibition [7] 2.88%

CCOC(=O)CN1CC23C=CC(O2)C(C(=O)NC2CCCCCC2)C3C1=O (stereo not given)
inactive: growth inhibition [1] -6.04% | growth inhibition [2] 3.45% | viability increase [3] -2.93% | viability [4] 99.3% | viability [5] 94.5% | inhibition [6] 1.36% | RAM network inhibition [7] 0.37%

CCOC(=O)C1CCN(C(=O)CN(c2ccc(OC)c(OC)c2)S(=O)(=O)c2ccccc2)CC1
inactive: growth inhibition [1] -2.99% | growth inhibition [2] -7.61% | viability increase [3] 0.05% | viability [4] 104% | viability [5] 94.6% | inhibition [6] 1.19% | RAM network inhibition [7] 6.25%

COc1ccc(C2C(C(=O)Nc3ccccc3OC)=C(C)Nc3ncnn32)cc1 (stereo not given)
inactive: growth inhibition [1] -18.5% | growth inhibition [2] 6.38% | viability increase [3] -3.68% | viability [4] 99.2% | viability [5] 94.4% | inhibition [6] 1.78% | RAM network inhibition [7] -2.3%

Cn1c(=O)c2c(nc(CN3CCCCC3)n2Cc2c(F)cccc2Cl)n(C)c1=O
inactive: growth inhibition [1] -2.88% | growth inhibition [2] -10.9% | viability increase [3] -2.22% | viability [4] 102% | viability [5] 93.2% | inhibition [6] 3.12% | RAM network inhibition [7] 4.38%

N#CC1=C(N)Oc2c(sc3ccccc23)C1c1ccco1 (stereo not given)
inactive: growth inhibition [1] -25.7% | growth inhibition [2] -4.08% | viability increase [3] -4.53% | viability [4] 63.3% | viability [5] 65.2% | inhibition [6] 1.22% | RAM network inhibition [7] -0.62%
